This is an account of results in ChEMBL document CHEMBL1687780, “Mutations in 23S rRNA at the peptidyl transferase center and their relationship to linezolid binding and cross-resistance” (2010).

In brackets after ≈: the same amount, converted by molar mass.

What all share (assay type): functional
The subject of experiment [1] is Mycolicibacterium smegmatis. As to the kind of experiment: Antibacterial activity against Mycobacterium smegmatis harboring 23S rRNA G2505A mutant after 24 generation times. The gist of the method: (§1)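 M. smegmatis SMR5 strains with one rRNA operon on a plasmid integrated at attB, grown in LB + 0.05% Tween 80 at 37°C to visible growth, diluted to OD600 0.02, and mixed 1:1 with 2-fold antibiotic dilutions. Tested ranges were linezolid 0.125–64 μg/ml and chloramphenicol, clindamycin, valnemulin 1–512 μg/ml. Incubation ran 37°C for 24 generation times of each strain. MIC was the lowest concentration with complete visual inhibition. Parent/wild-type controls were on each plate.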

Experiment [2] concerns Mycolicibacterium smegmatis. As to the kind of experiment: Antibacterial activity against Mycobacterium smegmatis harboring 23S rRNA G2032A, C2499A mutant after 24 generation times. The gist of the method:
as §1

The subject of experiment [3] is Mycolicibacterium smegmatis. As to the kind of experiment: Antibacterial activity against Mycobacterium smegmatis harboring 23S rRNA A2453U mutant after 24 generation times. The gist of the method:
as §1

Experiment [4] deals with Mycolicibacterium smegmatis. As to the kind of experiment: Antibacterial activity against Mycobacterium smegmatis harboring 23S rRNA G2576U mutant after 24 generation times. The gist of the method:
as §1

Experiment [5] concerns Mycolicibacterium smegmatis. As to the kind of experiment: Antibacterial activity against Mycobacterium smegmatis harboring 23S rRNA G2032A mutant after 24 generation times. The gist of the method: as §1
The test system of experiment [6] is Mycolicibacterium smegmatis. As to the kind of experiment: Antibacterial activity against wild type Mycobacterium smegmatis after 24 generation times. The gist of the method: as §1
Experiment [7] has as its system Mycolicibacterium smegmatis. As to the kind of experiment: Antibacterial activity against Mycobacterium smegmatis harboring 23S rRNA C2571G mutant after 24 generation times. A digest of the protocol: as §1
Experiment [8] concerns Mycolicibacterium smegmatis. As to the kind of experiment: Antibacterial activity against Mycobacterium smegmatis harboring 23S rRNA C2499A2 mutant after 24 generation times. A digest of the protocol:
as §1

Experiment [9] relates to Mycolicibacterium smegmatis. As to the kind of experiment: Antibacterial activity against Mycobacterium smegmatis harboring 23S rRNA G2032C mutant after 24 generation times. A digest of the protocol:
as §1

Experiment [10] relates to Mycolicibacterium smegmatis. As to the kind of experiment: Antibacterial activity against Mycobacterium smegmatis harboring 23S rRNA U2504G mutant after 24 generation times. A digest of the protocol:
as §1

In experiment [11] the test system is Mycolicibacterium smegmatis. As to the kind of experiment: Antibacterial activity against Mycobacterium smegmatis harboring 23S rRNA C2055A, A2572U mutant after 24 generation times. A digest of the protocol:
as §1

Experiment [12] concerns Mycolicibacterium smegmatis. As to the kind of experiment: Antibacterial activity against Mycobacterium smegmatis harboring 23S rRNA C2055A, U2504G mutant after 24 generation times. The gist of the method: as §1
The test system of experiment [13] is Mycolicibacterium smegmatis. As to the kind of experiment: Antibacterial activity against Mycobacterium smegmatis harboring 23S rRNA C2499U mutant after 24 generation times. The gist of the method: as §1
The test system of experiment [14] is Mycolicibacterium smegmatis. As to the kind of experiment: Antibacterial activity against Mycobacterium smegmatis harboring 23S rRNA G2032A, U2504G mutant after 24 generation times. The gist of the method:
as §1

Experiment [15] has as its system Mycolicibacterium smegmatis. As to the kind of experiment: Antibacterial activity against Mycobacterium smegmatis harboring 23S rRNA C2612A mutant after 24 generation times. A digest of the protocol: as §1
Experiment [16] deals with Mycolicibacterium smegmatis. As to the kind of experiment: Antibacterial activity against Mycobacterium smegmatis harboring 23S rRNA A2058G mutant after 24 generation times. The gist of the method: as §1
Experiment [17] concerns Mycolicibacterium smegmatis. As to the kind of experiment: Antibacterial activity against Mycobacterium smegmatis harboring 23S rRNA A2572U1 mutant after 24 generation times. A digest of the protocol: as §1
In experiment [18] the test system is Mycolicibacterium smegmatis. As to the kind of experiment: Antibacterial activity against Mycobacterium smegmatis SZ558 after 24 generation times. The gist of the method: as §1
The subject of experiment [19] is Mycolicibacterium smegmatis. As to the kind of experiment: Antibacterial activity against Mycobacterium smegmatis harboring 23S rRNA A2503G mutant after 24 generation times. The gist of the method: as §1
For experiment [20], the system named is Mycolicibacterium smegmatis. As to the kind of experiment: Antibacterial activity against Mycobacterium smegmatis harboring 23S rRNA C2055A mutant after 24 generation times. A digest of the protocol: as §1

Broadly, the MIC is the least concentration at which growth counts as inhibited. The low end stands for inhibition by little substance, the high end for a need for much substance. Regarding `C=C[C@]1(C)C[C@@H](OC(=O)CSC(C)(C)CNC(=O)[C@H](N)C(C)C)[C@]2(C)[C@H](C)CC[C@]3(CCC(=O)[C@H]32)[C@@H](C)[C@@H]1O` [VALNEMULIN], the MIC in [1] amounted to 32 µg/mL (≈ 56.7 µM); in experiment [2], 128 µg/mL (≈ 227 µM); in [3] it was 64 µg/mL (≈ 113 µM); in experiment [4] it was 32 µg/mL (≈ 56.7 µM); in experiment [5] it was 128 µg/mL (≈ 227 µM); in [6], 32 µg/mL (≈ 56.7 µM). The MIC in experiment [7] turned out to be 32 µg/mL (≈ 56.7 µM); in experiment [8], 64 µg/mL (≈ 113 µM); in experiment [9] it was 128 µg/mL (≈ 227 µM); in experiment [10], 64 µg/mL (≈ 113 µM); in [11] it was 128 µg/mL (≈ 227 µM); in [12] it was 64 µg/mL (≈ 113 µM). In addition, the MIC in experiment [13] was 32 µg/mL (≈ 56.7 µM); in [14], 128 µg/mL (≈ 227 µM); in experiment [15], 32 µg/mL (≈ 56.7 µM); in experiment [16] it was 64 µg/mL (≈ 113 µM); in [17], 128 µg/mL (≈ 227 µM); in experiment [18], 32 µg/mL (≈ 56.7 µM). Besides, the results for the MIC in experiment [19] and in experiment [20] were 32 µg/mL (≈ 56.7 µM) and 64 µg/mL (≈ 113 µM), respectively.
On to `CC(=O)NC[C@H]1CN(c2ccc(N3CCOCC3)c(F)c2)C(=O)O1` [LINEZOLID], for which the MIC in [1] came to 16 µg/mL (≈ 47.4 µM); in experiment [2] it was 8 µg/mL (≈ 23.7 µM); in experiment [3] it was 4 µg/mL (≈ 11.9 µM); in [4] it was 64 µg/mL (≈ 190 µM); in experiment [5], 2 µg/mL (≈ 5.93 µM); in experiment [6], 2 µg/mL (≈ 5.93 µM). Besides, the MIC in experiment [7] worked out at 4 µg/mL (≈ 11.9 µM); in experiment [8] it was 2 µg/mL (≈ 5.93 µM); in experiment [9] it was 4 µg/mL (≈ 11.9 µM); in experiment [10], 8 µg/mL (≈ 23.7 µM); in experiment [11] it was 64 µg/mL (≈ 190 µM); in experiment [12] it was 32 µg/mL (≈ 94.9 µM). The MIC was 2 µg/mL (≈ 5.93 µM) in experiment [13]; 64 µg/mL (≈ 190 µM) in [14]; 4 µg/mL (≈ 11.9 µM) in experiment [15]; 2 µg/mL (≈ 5.93 µM) in experiment [16]; 4 µg/mL (≈ 11.9 µM) in [17]; 2 µg/mL (≈ 5.93 µM) in experiment [18]. The MIC in [19] amounted to 8 µg/mL (≈ 23.7 µM); in experiment [20], 0.5 µg/mL (≈ 1.48 µM).
Regarding `O=C(N[C@H](CO)[C@H](O)c1ccc([N+](=O)[O-])cc1)C(Cl)Cl` [CHLORAMPHENICOL], the MIC in [1] came to 128 µg/mL (≈ 396 µM); in [2], 64 µg/mL (≈ 198 µM); in experiment [3] it was 32 µg/mL (≈ 99 µM); in experiment [4], 256 µg/mL (≈ 792 µM); in [5], 32 µg/mL (≈ 99 µM); in experiment [6] it was 32 µg/mL (≈ 99 µM). Further, the MIC in experiment [7] worked out at 32 µg/mL (≈ 99 µM); in experiment [8], 32 µg/mL (≈ 99 µM); in experiment [9] it was 32 µg/mL (≈ 99 µM); in experiment [10], 512 µg/mL (≈ 1580 µM); in [11], 64 µg/mL (≈ 198 µM); in experiment [12], 128 µg/mL (≈ 396 µM). Further, the MIC in [13] stood at 32 µg/mL (≈ 99 µM); in experiment [14], 256 µg/mL (≈ 792 µM); in [15] it was 64 µg/mL (≈ 198 µM); in experiment [16], 32 µg/mL (≈ 99 µM); in experiment [17] it was 8 µg/mL (≈ 24.8 µM); in [18], 32 µg/mL (≈ 99 µM). In addition, the MIC in experiment [19] turned out to be 128 µg/mL (≈ 396 µM); in [20] it was 32 µg/mL (≈ 99 µM).
With `CCC[C@@H]1C[C@@H](C(=O)N[C@@H]([C@H]2O[C@H](SC)[C@H](O)[C@@H](O)[C@H]2O)[C@H](C)Cl)N(C)C1` [CLINDAMYCIN], the MIC in [1] was determined as 16 µg/mL (≈ 37.6 µM); in [2], 16 µg/mL (≈ 37.6 µM); in [3], 32 µg/mL (≈ 75.3 µM); in experiment [4], 64 µg/mL (≈ 151 µM); in [5] it was 32 µg/mL (≈ 75.3 µM); in experiment [6], 16 µg/mL (≈ 37.6 µM). For the same compound, the MIC worked out at 16 µg/mL (≈ 37.6 µM) in experiment [7]; 16 µg/mL (≈ 37.6 µM) in experiment [8]; 128 µg/mL (≈ 301 µM) in experiment [9]; 16 µg/mL (≈ 37.6 µM) in experiment [10]; 512 µg/mL (≈ 1200 µM) in experiment [11]; 16 µg/mL (≈ 37.6 µM) in [12]. For the same compound, the MIC is 16 µg/mL (≈ 37.6 µM) in experiment [13]; 16 µg/mL (≈ 37.6 µM) in experiment [14]; 16 µg/mL (≈ 37.6 µM) in [15]; greater than 1030 µg/mL in experiment [16]; 16 µg/mL (≈ 37.6 µM) in [17]; 16 µg/mL (≈ 37.6 µM) in experiment [18]. Moreover, the results for the MIC in [19] and in experiment [20] were 8 µg/mL (≈ 18.8 µM) and 32 µg/mL (≈ 75.3 µM), respectively.
